# Screens deposited in PubChem BioAssay by Broad Institute.
# T cruzi intra: blocks T. cruzi growth inside host cells; 22,000 compounds, 4.9% hits; intracellular Trypanosoma cruzi in host cells, plate reader; activity score (inhibition), % at 5.01 µM; in the data active = activity score above about 55%;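 also: parasites and compound incubated about four days before reading; 0% = median of neutral control wells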
# A1 apoptosis 2: A1 inhibition read as caspase activation | MEF A1-2A-BIM cells, caspase-Glo luminescence, 3 h; percent of clofoctol response, DMSO zero | AID 2465 | caspase activation, % (test concentration not listed) | 24,000 tested, under 10 active; in the data active = caspase activation above about 5.9%
#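 Evaluation: Caspase-3/7 activity from luminescence increase | Assay system: A1-2A-BIM mouse embryonic fibroblasts | Quantity: 2500 MEF cells/well | Medium: RPMI-1640 plus 10% FBS | Detection: Caspase-Glo 3/7 luminescence, 1 h at room temperature | Dosing: 50 nL compound per well, pinned | Timing: Cells settled overnight, compound exposure 3 h at 37 °C, 5% CO2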
# INS-1E rescue: INS-1E beta cell protection from cytokine death | INS-1E cytokine-induced death, ATP luminescence, 48 h; normalised: neutral wells 0, positive control 100 | protection from cytokine-induced ATP loss, % at 10 µM | 20,000 compounds, 0.1% hits;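 active = mean replicate protection from cytokine-induced ATP loss at least 50% and at least 75% of replicates each reaching 50%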
#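 Assay system – rat INS-1E insulinoma cell line · Quantity – 8000 cells per well · Buffer or medium – RPMI without phenol red, 5% FBS · Schedule – 48 h co-treatment, 10 min post-lysis read · Technique – luminescent ATP assay (CellTiter-Glo)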
# Active calls of the source: *; / = no result given. Only a selection was taken, and hits are over-represented in it overall.
SMILES,T cruzi intra,A1 apoptosis 2,INS-1E rescue
C[C@H]1CN([C@@H](C)CO)C(=O)c2cc(NC(=O)Nc3cccc4ccccc34)ccc2O[C@H]1CN(C)Cc1ccccc1,-16,1,-5
C[C@@H]1CN([C@@H](C)CO)C(=O)c2cccc(NC(=O)c3ccncc3)c2O[C@@H]1CN(C)Cc1ccc(Cl)c(Cl)c1,68*,-1,-8
COc1ccc(S(=O)(=O)Nc2ccc3c(c2)C(=O)N([C@H](C)CO)C[C@H](C)[C@@H](CN(C)C(=O)NC(C)C)OCCCC[C@@H](C)O3)cc1,-14,2,1
CC(C)NC(=O)Nc1ccc2c(c1)CC(=O)N([C@@H](C)CO)C[C@@H](C)[C@@H](CN(C)Cc1ccc(C(=O)Nc3ccccc3N)cc1)O2,40,/,-23
C[C@H]1CN([C@@H](C)CO)C(=O)c2cc(NC(=O)Nc3ccc(F)cc3)ccc2O[C@H]1CN(C)Cc1ccc(C(=O)Nc2ccccc2N)cc1,51,0,-4
C[C@@H]1CN([C@H](C)CO)C(=O)Cc2cc(NC(=O)Nc3ccc4c(c3)OCO4)ccc2O[C@H]1CN(C)C(=O)Nc1ccc(C(F)(F)F)cc1,-9,/,-1
CC1(C)[C@H]2CC=C(/C=N\NC(=O)c3cccc(C(=O)NO)c3)[C@@H]1C2,1,/,-4
COc1ccc(CN(C)C[C@@H]2Oc3ccc(NS(=O)(=O)c4c(C)noc4C)cc3C(=O)N([C@@H](C)CO)C[C@H]2C)cc1,11,/,-8
C[C@H](CO)N1C[C@H](C)[C@@H](CN(C)Cc2ccc(Cl)c(Cl)c2)Oc2c(NC(=O)c3nc4ccccc4s3)cccc2C1=O,69*,0,-28
C[C@H]1CN([C@@H](C)CO)C(=O)c2cc(NS(=O)(=O)c3ccc(Cl)cc3)ccc2O[C@H]1CN(C)Cc1ccc(Cl)c(Cl)c1,/,0,/
C[C@@H]1CN([C@@H](C)CO)C(=O)c2cc(NS(=O)(=O)c3ccc(Cl)cc3)ccc2O[C@@H](C)CCCCO[C@@H]1CN(C)C(=O)Nc1cccc2ccccc12,/,0,/
C[C@H](CO)N1C[C@H](C)[C@H](CN(C)C(=O)Nc2ccc3c(c2)OCO3)Oc2ncc(-c3cccc(C(F)(F)F)c3)cc2C1=O,67*,/,/
C[C@H]1CN([C@@H](C)CO)C(=O)c2cccc(NC(=O)Nc3ccc(C(F)(F)F)cc3)c2O[C@@H]1CN(C)S(=O)(=O)c1ccc(F)cc1,21,/,-18
C[C@@H]1CN([C@H](C)CO)C(=O)c2cccc(NC(=O)CCCCCC(=O)Nc3ccccc3N)c2O[C@@H]1CN(C)Cc1ccc(C(F)(F)F)cc1,54,0,13
C[C@H]1CN([C@@H](C)CO)C(=O)Cc2cc(NC(=O)C3CCCCC3)ccc2O[C@@H]1CN(C)Cc1ccc2c(c1)OCO2,66*,/,-11
C[C@H](CO)N1C[C@H](C)[C@@H](CN(C)Cc2ccc(Oc3ccccc3)cc2)Oc2ccc(NC(=O)Cc3cn(C)c4ccccc34)cc2CC1=O,/,-1,/
O=C(CCCCCCC(=O)Nc1ccccc1O)N/N=C/c1ccc(O)cc1Br,-3,0,7
C[C@H](CO)N1C[C@H](C)[C@H](CN(C)Cc2ccc(C(=O)Nc3ccccc3N)cc2)Oc2ccc(NS(=O)(=O)c3ccc(F)cc3)cc2C1=O,63*,0,18
C[C@@H]1CCCCO[C@H](CN(C)Cc2ccc(C(=O)Nc3ccccc3N)cc2)[C@@H](C)CN([C@H](C)CO)C(=O)c2cc(NS(=O)(=O)c3cccs3)ccc2O1,29,0,10
C[C@H]1CN([C@@H](C)CO)C(=O)Cc2cc(NC(=O)Nc3ccc4c(c3)OCO4)ccc2O[C@H]1CN(C)Cc1ccc(C(F)(F)F)cc1,68*,/,-32
O=C1c2ccccc2[C@](Cc2ccccc2I)(C(=O)O)[C@H](c2ccc(CO)cc2)N1C1CCCCC1,/,0,/
C[C@H](CO)N1C[C@H](C)[C@H](CN(C)Cc2ccc(-c3ccccc3)cc2)Oc2ccc(NC(=O)Nc3ccc(C(F)(F)F)cc3)cc2CC1=O,65*,/,-39
C[C@H](CO)N1C[C@H](C)[C@H](CN(C)Cc2ccc(Oc3ccccc3)cc2)Oc2ccc(NC(=O)Nc3cccc4ccccc34)cc2CC1=O,17,/,-26
Cc1noc(C)c1S(=O)(=O)Nc1ccc2c(c1)C(=O)N([C@H](C)CO)C[C@@H](C)[C@@H](CN(C)Cc1ccc(C(=O)Nc3ccccc3N)cc1)O2,65*,0,-9
O=C(CCCCCC(=O)Nc1ccccc1O)N/N=C/c1cccc(O)c1,-9,2,10
SMILES,T cruzi intra,A1 apoptosis 2,INS-1E rescue
C[C@H]1CN([C@@H](C)CO)C(=O)c2cccc(NC(=O)CCCCCC(=O)Nc3ccccc3N)c2O[C@@H]1CN(C)Cc1ccc(-c2ccccc2)cc1,67*,1,-13
COc1ccc(O)c(/C=N/NC(=O)c2ccccn2)c1,0,/,-8
O=C(N/N=C/C1=CCCCC1)c1ccccc1O,0,-2,-4
C[C@H](CO)N1C[C@H](C)[C@H](CN(C)Cc2ccc(Cl)c(Cl)c2)Oc2ccc(NC(=O)Nc3ccc(C(F)(F)F)cc3)cc2C1=O,91*,-1,-25
CCCCN(CCCC)c1ccc(/C=N/NC(=O)c2ccccn2)cc1,52,/,-1
C[C@@H]1CN([C@H](C)CO)C(=O)Cc2cc(NC(=O)Nc3ccc(F)cc3)ccc2O[C@H]1CN(C)Cc1ccc(-c2ccccc2)cc1,74*,1,-72
O=C(NO)c1ccc(C(=O)N/N=C/c2ccc(Br)o2)cc1,-17,1,8
Cc1ccc(S(=O)(=O)Nc2ccc3c(c2)C(=O)N([C@@H](C)CO)C[C@@H](C)[C@@H](CN(C)Cc2ccc(C(F)(F)F)cc2)O3)cc1,-7,0,/
C[C@@H]1CN([C@H](C)CO)C(=O)c2cccc(NC(=O)Nc3ccc(F)cc3)c2O[C@H]1CN(C)Cc1ccc(C(=O)Nc2ccccc2N)cc1,78*,1,7
C[C@@H]1CN([C@@H](C)CO)C(=O)c2cccc(NC(=O)c3cnccn3)c2O[C@@H]1CN(C)Cc1ccc(C(=O)Nc2ccccc2N)cc1,72*,/,35
C[C@@H]1CN([C@@H](C)CO)C(=O)Cc2cc(NC(=O)Nc3cccc4ccccc34)ccc2O[C@H]1CN(C)Cc1ccc(-c2ccccc2)cc1,/,1,/
C[C@@H]1CN([C@H](C)CO)C(=O)c2cc(NS(=O)(=O)c3cn(C)cn3)ccc2O[C@H]1CN(C)CC1CC1,-1,/,12
O=C(CCCCCC(=O)Nc1ccccc1O)N/N=C/c1cc(Br)cs1,4,-1,15
C[C@@H]1CN([C@@H](C)CO)C(=O)Cc2cc(NC(=O)C3CC3)ccc2O[C@@H]1CN(C)Cc1ccc(C(=O)Nc2ccccc2N)cc1,58*,/,-8
C[C@@H]1CN([C@H](C)CO)C(=O)c2cccc(NC(=O)Nc3ccc(C(F)(F)F)cc3)c2O[C@@H]1CN(C)Cc1ccc(Oc2ccccc2)cc1,79*,/,-54
C[C@H]1CN([C@@H](C)CO)C(=O)Cc2cc(NC(=O)Cc3ccccc3)ccc2O[C@H]1CN(C)Cc1ccncc1,-2,0,-10
Cc1ccc(S(=O)(=O)N(C)C[C@@H]2OCCCC[C@@H](C)Oc3ccc(NC(=O)Nc4ccc(C(F)(F)F)cc4)cc3C(=O)N([C@H](C)CO)C[C@@H]2C)cc1,70*,/,-23
COc1ccc([Si](C)(C)[C@@H]2[C@@H](CCO)O[C@]3(C(=O)N(Cc4cccc(NC(=O)[C@H](C)O)c4)c4ccccc43)[C@H]2C)cc1,/,0,/
O=C(CCCCC(=O)N/N=C/c1cc(Br)cs1)NO,13,-1,9
